Measured values: ChEMBL document CHEMBL1138928, “Toward orthopoxvirus countermeasures: a novel heteromorphic nucleoside of unusual structure” (J Med Chem, 2006)

Tests used:
Vaccinia virus = experiment: Antiviral activity against vaccinia virus in HFF cells by plaque reduction assay; format: functional, organism-based; settings: Orthopoxvirus vaccinia
Cowpox virus [1] = experiment: Antiviral activity against TK+ cowpox virus delta crmA in HFF cells; format: functional, organism-based
Cowpox virus [2] = experiment: Antiviral activity against cowpox virus in HFF cells by plaque reduction assay; format: functional, organism-based
Cowpox virus [3] = experiment: Antiviral activity against TK- cowpox virus TK:GFP lacZ in HFF cells; format: functional, organism-based
HFF = experiment: Cytotoxicity against HFF cells by neutral red uptake assay; format: functional; settings: Homo sapiens
Method in brief: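 Uninfected HFF cells are incubated with various drug concentrations for 7 days at 37 °C. Viability is read by Neutral Red uptake. CC50 is the concentration that reduces uptake by 50%.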

| Structure (SMILES) | EC50 (Vaccinia virus) | EC50 (Cowpox virus [1]) | EC50 (Cowpox virus [2]) | EC50 (Cowpox virus [3]) | CC50 (HFF) |
| --- | --- | --- | --- | --- | --- |
| N#CC1=C(N)OC2=C(C(=O)CCC2)C1c1cn([C@H]2C[C@@H](O)[C@@H](CO)O2)c(=O)[nH]c1=O (stereo not given in full) | 4.6 µM | 0.8 µM | 2 µM | 28 µM | > 300 µM |
| Nc1ccn(C[C@@H](CO)OCP(=O)(O)O)c(=O)n1 [CIDOFOVIR] | 24 µM | 3.3 µM | 40 µM | 5.2 µM | > 317 µM |
| O=c1[nH]c(=O)n([C@H]2C[C@H](O)[C@@H](CO)O2)cc1I [IDOXURIDINE] | 6 µM | 0.4 µM | 2 µM | 27 µM | > 260 µM |
